{
  "source": "paper PMC7385434",
  "about": "(Science Advances, 2020)",
  "key": {"[1]": {"system": "MDA-MB-231 tumor", "assay": "In vivo and ex vivo fluorescence imaging of tumor accumulation and retention", "parameters": "species or system mouse", "settings": "200 μM, n = 3", "in_short": "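MDA-MB-231-bearing BALB/c nude mice received test nanoparticles (200 μl, 200 μM) i.v.; peptide-only NPs and PBS served as controls. Whole-body fluorescence (ex 500 nm, em 520 nm) was imaged at 4, 12, 24, 48 and 72 h. At 72 h, heart, liver, spleen, lung, kidney and tumor were excised for ex vivo fluorescence imaging. Groups had three to four mice.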"}, "[2]": {"assay": "Safety for blood circulation: platelet activity, thrombin, platelet numbers", "type": "in vivo, mouse", "settings": "tumor-bearing mice, i.v. 200 μl, 200 μM, up to 5 days", "in_short": "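Tumor-bearing mice received test nanoparticles (200 μl, 200 μM) i.v. Blood was drawn into 3.8% sodium citrate at 0, 1, 4, 24 and 120 h. Platelet-rich plasma was obtained by mixing blood with an equal volume of 2% paraformaldehyde in PBS for 30 min, then centrifuging at 1000 rpm for 10 min. P-selectin was measured by flow cytometry after 30 min with FITC anti-P-selectin mAb. Thrombin was measured by ELISA; platelet counts by flow cytometry.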"}, "[3]": {"system": "HUVECs", "assay": "CCK-8 cytotoxicity assay, HUVECs", "type": "cell-based, human", "settings": "CCK-8, 24 hours, 10-80 μM, n = 4"}, "[4]": {"assay": "Safety: body weight and H&E of normal tissues during therapy", "type": "in vivo, mouse", "in_short": "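MDA-MB-231-bearing mice were randomized into three groups of three to four. They received test nanoparticles i.v. (200 μl, 200 μM; 2.4 mg/kg) every other day, with peptide-only NPs and PBS as controls. Body weight and tumor volume were recorded every other day. Normal tissues were fixed overnight in 4% paraformaldehyde/PBS, paraffin-embedded, sectioned, H&E-stained and examined by light microscopy.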"}, "[5]": {"system": "MCF-7 cells", "assay": "CCK-8 cytotoxicity assay, MCF-7 cells", "type": "cell-based, human", "settings": "CCK-8, 24 hours, 10-80 μM, n = 4"}, "[6]": {"system": "MDA-MB-231 xenografted tumor", "assay": "Blood oxygen saturation", "type": "in vivo, mouse", "settings": "4 hours after i.v. injection, 200 μl, 200 μM; n = 30 slices", "in_short": "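MDA-MB-231 tumor-bearing BALB/c mice were anesthetized with isoflurane in a glass box. Test nanoparticles (200 μl, 200 μM) were given i.v.; peptide-only NPs and PBS (200 μl) served as controls. Multispectral optoacoustic tomography read Hb at 715 nm and HbO2 at 850 nm before and 4 h after injection. 3D maps were built from 30 2D slices at 0.1 mm steps. Data are means ± SD; unpaired two-tailed t test.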"}, "[7]": {"assay": "Particle size and morphology by TEM and DLS", "type": "physicochemical", "in_short": "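Nanoparticles were formed by quick injection of a 4.0 mM DMSO peptide stock into water (0.5:99.5 v/v), giving 20 μM. They were incubated with CD105 (0.25 μg/ml) for 0, 4 and 8 h, with BSA or no protein as controls. TEM: drops sat on copper mesh 15 min, were blotted, stained 15 min with uranyl acetate, water-washed, air-dried and imaged at 200 kV. DLS was run at 0 and 8 h.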"}, "[8]": {"system": "tumor growth", "settings": "sunitinib at a dose of 8.75 mg/kg; cited from earlier work"}, "[9]": {"settings": "in vivo fluorescence at 4, 12, 24, 48, 72 hours after i.v. 200 μl"}},
  "data": [
    {"compound": "BP-AHKHVHHVPVRL [BA NPs]", "values": [
      {"measurement": "tumor fluorescence at 72 hours", "setting": "[1]; in vivo fluorescence after i.v. 200 μl", "result": "almost disappeared"}
    ]},
    {"compound": "BP-FFVLK-AHKHVHHVPVRL [pNPs]", "values": [
      {"measurement": "change in plasma thrombin generation", "setting": "[2]; ELISA", "result": "did not induce obvious changes"},
      {"measurement": "change in circulating platelet numbers", "setting": "[2]; flow cytometry", "result": "did not induce obvious changes"},
      {"measurement": "change in platelet activity (P-selectin-positive platelets)", "setting": "[2]; flow cytometry", "result": "did not induce obvious changes"},
      {"measurement": "persistence of fluorescence in tumor", "setting": "[1]; [9]", "result": 72, "unit": "h"},
      {"measurement": "time up to which artificial clots continuously accumulated in tumor", "setting": "[1]; [9]", "result": 24, "unit": "h"},
      {"measurement": "concentration showing good biocompatibility (cell viability)", "setting": "[3]", "result": "below 50 μM"},
      {"measurement": "acute systemic toxicity by body weight", "setting": "[4]; i.v. 200 μM, 200 μl every other day, body weight every other day", "result": "did not induce acute systematic toxicity"},
      {"measurement": "cell necrosis in other (non-tumor) tissues, H&E", "setting": "[4]; tissues harvested 15 d after treatment", "result": "not observed"},
      {"measurement": "concentration showing good biocompatibility (cell viability)", "setting": "[5]", "result": "below 50 μM"},
      {"measurement": "decrease in sO2 in tumors compared with before injection", "setting": "[6]", "result": 33.8, "unit": "%"},
      {"measurement": "size during incubation with CD105 (TEM)", "setting": "[7]; 20 μM with CD105 0.25 μg/ml in water, pNPs at start, apNFs at 4 hours", "result": "30.6 ± 7.1", "unit": "nm"},
      {"measurement": "size by DLS before incubation with CD105", "setting": "[7]; 20 μM, 0 hours, multidisperse after CD105 incubation 8 hours", "result": 31.6, "unit": "nm"},
      {"measurement": "diameter (TEM and DLS)", "setting": "[7]; 20 μM, H2O:DMSO = 99.5:0.5 v/v, freshly prepared", "result": "23.1 ± 5.8", "unit": "nm"},
      {"measurement": "stability of nanoparticles in water", "setting": "[7]; 20 μM, water with 0.5% DMSO, without CD105, 0 and 8 h, CD, FT-IR, TEM", "result": "stable"},
      {"measurement": "diameter after incubation with BSA in place of CD105", "setting": "[7]; bovine serum albumin replacing CD105, remained particulate", "result": "29.5 ± 5.3", "unit": "nm"}
    ]},
    {"compound": "CCN(CC)CCNC(=O)c1c(C)[nH]c(/C=C2\\C(=O)Nc3ccc(F)cc32)c1C", "note": "[sunitinib]", "values": [
      {"measurement": "tumor growth inhibition", "setting": "[8]", "result": 32, "unit": "%"}
    ]}
  ]
}
